Measured values as given in ChEMBL document CHEMBL1153533, “Phosphoramidate prodrugs of 2'-C-methylcytidine for therapy of hepatitis C virus infection” (J Med Chem, 2009).

What was measured:
[1] = test system: Hepatitis C virus; test: Antiviral activity against HCV infected in human HBI10A cells by subgenomic viral replicon assay; type: functional, organism-based, Hepacivirus hominis
[2] = Cytotoxicity against human HBI10A cells
[3] = Selectivity index, ratio of CC50 for human HBI10A cells to EC50 for HCV infected in human HBI10A cells
Summary of the method: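 Subgenomic HCV replicon assay gives EC₅₀ (n = 2-9 independent determinations). CC₅₀ is the concentration cutting cell viability by 50%. SI = CC₅₀/EC₅₀.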

[4] = Drug concentration in hamster liver assessed as nucleoside triphosphate level at 1.5 umol/kg, sc after 6 hrs; conditions: cricetinae, in vivo
[5] = Drug level in hamster liver assessed as nucleoside triphosphate level at 1 mg/kg, sc after 24 hrs; type: ADME, organism-based; set-up: dose 1 mg/kg, route subcutaneous; conditions: cricetinae, in vivo, read-out: Drug uptake
[6] = Drug level in rabbit liver assessed as nucleoside triphosphate level at 1 mg/kg, sc after 24 hrs; type: ADME, organism-based, Oryctolagus cuniculus; set-up: dose 1 mg/kg, route subcutaneous; conditions: in vivo, read-out: Drug uptake
[7] = test system: Liver; test: Drug level in rat liver assessed as nucleoside triphosphate level at 1 mg/kg, sc after 24 hrs; type: ADME, organism-based; set-up: dose 1 mg/kg, route subcutaneous; conditions: in vivo, read-out: Drug uptake
[8] = test system: Hamster; test: AUC (0 to 48 hrs) in hamster at 1 mg/kg, sc; type: ADME, organism-based, Plasma; set-up: time < 48 hr, dose 1 mg/kg, route subcutaneous; conditions: cricetinae, in vivo
[9] = test system: Liver; test: Drug concentration in rat liver assessed as nucleoside triphosphate level at […], sc after 6 hrs; type: ADME, organism-based; conditions: in vivo, read-out: Drug uptake
[10] = test system: Hepatitis C virus; test: Antiviral activity against HCV infected in human HBI10A cells at 20 uM by subgenomic viral replicon assay; type: functional, Hepacivirus hominis
[11] = test system: Hepatitis C virus; test: Antiviral activity against HCV assessed as logarithmic reduction in plasma viral RNA at 1500 mg, po BID after 14 days; type: functional, Hepacivirus hominis
[12] = test system: Hepacivirus hominis; test: Inhibition of HCV NS5B polymerase by cell-based assay
[13] = test system: Hepatocyte; test: Stability in cryopreserved primary human hepatocytes assessed as increase in intracellular nucleoside triphosphate formation by LC-MS/MS analysis; type: ADME, cell-based
[14] = test system: Hepatitis C virus; test: Antiviral activity against HCV assessed as logarithmic reduction in plasma viral RNA at 800 mg, po BID after 14 days; type: functional, Hepacivirus hominis
[15] = Stability in human HBI10A cells assessed as intracellular nucleoside triphosphate AUC (0 to 24 hrs) at 100 uM by LC-MS/MS analysis
[16] = test system: Hepatitis C virus; test: Antiviral activity against HCV assessed as logarithmic reduction in plasma viral RNA at 1500 mg, QD after 14 days; type: functional, Hepacivirus hominis

SMILES	EC50 ([1]; Hepatitis C virus, HBI10A) [µM]	CC50 [2] [µM]	Ratio CC50/EC50 [3]	also measured
CCOC(=O)[C@H](C)NP(=O)(OC[C@H]1O[C@@H](n2ccc(N)nc2=O)[C@](C)(O)[C@@H]1O)Oc1cc(C)c(Cl)cc1C(C)C (stereo partly specified)	0.19	9	47	–
CCCCOC(=O)[C@H](C)NP(=O)(OC[C@H]1O[C@@H](n2ccc(N)nc2=O)[C@](C)(O)[C@@H]1O)Oc1cccc2ccccc12 (stereo partly specified)	0.09	9	–	–
CCCC(CCC)COC(=O)[C@H](C)NP(=O)(O)OC[C@H]1O[C@@H](n2ccc(N)nc2=O)[C@](C)(O)[C@@H]1O	8.2	> 100	–	Drug uptake [4]: 39 µM; concentration [5]: 6 µM; concentration [6]: 4.1 µM; concentration [7]: 2.9 µM; AUC [8]: 700 µM·h; concentration [9]: 5 µM
CCOC(=O)[C@H](C)NP(=O)(OC[C@H]1O[C@@H](n2ccc(N)nc2=O)[C@](C)(O)[C@@H]1O)Oc1ccc(Cl)cc1 (stereo partly specified)	–	> 20	–	EC50 ([1]; hbi10a): 1 µM
CCOC(=O)[C@H](C)NP(=O)(OC[C@H]1O[C@@H](n2ccc(N)nc2=O)[C@](C)(O)[C@@H]1O)OCC(Cl)(Cl)Cl (stereo partly specified)	10	> 50	>5	inhibition at 20 µM [10]: 52%
CCOC(=O)[C@@H](NP(=O)(OC[C@H]1O[C@@H](n2ccc(N)nc2=O)[C@](C)(O)[C@@H]1O)Oc1ccc(Cl)cc1)c1ccccc1 (mixture of isomers)	7.4	> 20	>2.5	–
COC(=O)CCNP(=O)(OC[C@H]1O[C@@H](n2ccc(N)nc2=O)[C@](C)(O)[C@@H]1O)Oc1ccc(Cl)cc1 (mixture of isomers)	> 20	> 20	–	–
CCOC(=O)[C@H](C)NP(=O)(OC[C@H]1O[C@@H](n2ccc(N)nc2=O)[C@](C)(O)[C@@H]1O)Oc1ccc2c(ccn2C(=O)OC(C)(C)C)c1 (stereo partly specified)	0.5	> 20	40	–
CCCC[C@H](NP(=O)(OC[C@H]1O[C@@H](n2ccc(N)nc2=O)[C@](C)(O)[C@@H]1O)Oc1ccc(Cl)cc1)C(=O)OCC (mixture of isomers)	1.5	> 20	>13	–
CCOC(=O)[C@H](C)NP(=O)(OC[C@H]1O[C@@H](n2ccc(N)nc2=O)[C@](C)(O)[C@@H]1O)Oc1cccc2ccccc12 (stereo partly specified)	0.2	15	75	–
COC(=O)[C@H](C)NP(=O)(OC[C@H]1O[C@@H](n2ccc(N)nc2=O)[C@](C)(O)[C@@H]1O)Oc1ccc(C(F)(F)F)cc1 (stereo partly specified)	9.6	> 50	>5	–
CCCCOC(=O)[C@H](C)NP(=O)(OC[C@H]1O[C@@H](n2ccc(N)nc2=O)[C@](C)(O)[C@@H]1O)Oc1ccccc1Cl (stereo partly specified)	0.87	> 20	>23	–
CC(C)C(=O)OC[C@H]1O[C@@H](n2ccc(N)nc2=O)[C@](C)(F)[C@@H]1OC(=O)C(C)C [MERICITABINE]	–	–	–	Activity [11]: 2.7
CCCOC(=O)[C@H](C)NP(=O)(OC[C@H]1O[C@@H](n2ccc(N)nc2=O)[C@](C)(O)[C@@H]1O)Oc1ccccc1 (stereo partly specified)	0.97	> 20	–	–
CCOC(=O)[C@H](C)NP(=O)(OC[C@H]1O[C@@H](n2ccc(N)nc2=O)[C@](C)(O)[C@@H]1O)Oc1ccc(Cl)cc1 (mixture of isomers)	–	–	–	EC50 ([1]; hbi10a): 1.8 µM
CCOC(=O)[C@H](CC(C)C)NP(=O)(OC[C@H]1O[C@@H](n2ccc(N)nc2=O)[C@](C)(O)[C@@H]1O)Oc1ccc(Cl)cc1 (mixture of isomers)	7	> 50	>7	–

SMILES	EC50 ([1]; Hepatitis C virus, HBI10A) [µM]	CC50 [2] [µM]	Ratio CC50/EC50 [3]	also measured
CCOC(=O)[C@H](Cc1c[nH]c2ccccc12)NP(=O)(OC[C@H]1O[C@@H](n2ccc(N)nc2=O)[C@](C)(O)[C@@H]1O)Oc1ccc(Cl)cc1 (single isomer, unassigned)	17	> 50	>3	–
COC(=O)[C@H](C)NP(=O)(OC[C@H]1O[C@@H](n2ccc(N)nc2=O)[C@](C)(O)[C@@H]1O)Oc1ccc(OC)cc1 (mixture of isomers)	3.7	> 50	>13	–
COC(=O)CNP(=O)(OC[C@H]1O[C@@H](n2ccc(N)nc2=O)[C@](C)(O)[C@@H]1O)Oc1ccc(Cl)cc1 (mixture of isomers)	0.8	> 20	>25	–
COCCCOC(=O)[C@H](C)NP(=O)(OC[C@H]1O[C@@H](n2ccc(N)nc2=O)[C@](C)(O)[C@@H]1O)Oc1ccccc1 (stereo partly specified)	1.9	> 20	–	–
CCOC(=O)[C@H](C)NP(=O)(OC[C@H]1O[C@@H](n2ccc(N)nc2=O)[C@](C)(O)[C@@H]1O)Oc1ccc(Cl)cc1 (single isomer, unassigned)	–	–	–	EC50 ([1]; hbi10a): 7.9 µM
CCOC(=O)[C@H](C)NP(=O)(OC[C@H]1O[C@@H](n2ccc(N)nc2=O)[C@](C)(O)[C@@H]1O)Oc1ccccc1C(=O)OC (mixture of isomers)	11	> 50	>5	–
C[C@@]1(O)[C@H](O)[C@@H](CO)O[C@H]1n1ccc(N)nc1=O	–	–	–	Activity [12]: 2 µM
CC(C)[C@H](N)C(=O)O[C@@H]1[C@@H](CO)O[C@@H](n2ccc(N)nc2=O)[C@]1(C)O [VALOPICITABINE]	7.6	> 100	>13	Activity [13]: Dose-dependent effect; Activity [14]: 1.2; AUC [15]: 70 µM·h
CCOC(=O)[C@H](C)NP(=O)(OCc1ccccc1)OC[C@H]1O[C@@H](n2ccc(N)nc2=O)[C@](C)(O)[C@@H]1O (stereo partly specified)	> 20	> 20	–	–
CCCCOC(=O)[C@H](C)NP(=O)(OC[C@H]1O[C@@H](n2ccc(N)nc2=O)[C@](C)(O)[C@@H]1O)Oc1ccc(Cl)c2ccccc12 (mixture of isomers)	0.16	> 20	125	–
CCCC(CCC)C(=O)OCCNP(=O)(O)OC[C@H]1O[C@@H](n2ccc(N)nc2=O)[C@](C)(O)[C@@H]1O	–	–	–	Drug uptake [4]: 13 µM; concentration [9]: 36 µM
COC(=O)[C@@H](C)NP(=O)(OC[C@H]1O[C@@H](n2ccc(N)nc2=O)[C@](C)(O)[C@@H]1O)Oc1ccc(Cl)cc1 (mixture of isomers)	7.7	> 20	>2.5	–
CCOC(=O)[C@H](C)NP(=O)(OC[C@H]1O[C@@H](n2ccc(N)nc2=O)[C@](C)(O)[C@@H]1O)Oc1ccccc1C (stereo partly specified)	0.18	9	50	–
CCOC(=O)[C@H](C)NP(=O)(OC[C@H]1O[C@@H](n2ccc(N)nc2=O)[C@](C)(O)[C@@H]1O)Oc1ccc(C[C@H](N)C(=O)OC)cc1 (stereo partly specified)	> 20	> 20	–	–
CC(C)C(=O)OC[C@@]1(N=[N+]=[N-])O[C@@H](n2ccc(N)nc2=O)[C@H](OC(=O)C(C)C)[C@@H]1OC(=O)C(C)C [BALAPIRAVIR]	–	–	–	Activity [16]: 1.2
COC(=O)[C@H](Cc1ccccc1)NP(=O)(OC[C@H]1O[C@@H](n2ccc(N)nc2=O)[C@](C)(O)[C@@H]1O)Oc1ccc(Cl)cc1 (mixture of isomers)	> 20	> 20	–	–
